The record followed here is PMC11309612 (Medicine, 2024).

Values joined by “and” are separate entries in the source; they are usually repeats but may differ in a detail not shown here. Equal entries are not always repeated. Where two headings read alike, the source gives them in different places.

In data set [1] the test system is U-87 MG cells. As to the kind of experiment: Caspase-3 activation in flow cytometry. Type of data set: cell-based, human. Particulars: for Caspase-3 levels compared to the control / Caspase-3-positive cells % (lower right quadrant): IC50 concentration; for Caspase-3 levels compared to the control: 48th hour; for Caspase-3-positive cells % (lower right quadrant): n = 3, mean ± SD, control 0.6 ± 0.3. The method in brief: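 U-87 MG cells were seeded at 1 × 10^5 per well in 6-well plates and exposed for 48 h to 150 μM test compound or 45 μM comparator, with 0.1% DMSO as control. After a PBS wash, cells were fixed and permeabilised with cytofix/cytoperm for 20 min on ice, then stained with PE rabbit anti-active caspase-3 for 30 min at room temperature. Flow cytometry gave quadrant %; n = 3, mean ± SD.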
Background: In flow cytometry, cells or beads pass a laser one at a time.

The subject of data set [2] is BJ human healthy fibroblast cells. Description: WST-1 cytotoxicity assay in BJ cells. Type of data set: cell-based. The following applies: for IC50: read-out: IC50 according to WST-1 results. The method in brief:
(§1)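 U-87 MG glioblastoma cells or BJ foreskin fibroblasts were seeded at 3 × 10^3 per well and left 24 h. Test compound, freshly diluted in medium, was applied at 0.97–500 µM (ten concentrations) for 24 or 48 h. WST-1 reagent was added per kit and absorbance read at 540 nm. There were 7 wells per concentration and 3 independent experiments. The 0.1% DMSO control was set to 100% viability, and IC50 was derived from the % viability values.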
Background: Formazan colour is commonly taken as a measure of viable cells.

Data set [3] relates to U-87 MG cells. Description: Mitochondrial membrane integrity. Type of data set: cell-based, human. The following applies: for Increase of mitochondrial depolarization levels compared to the control: IC50 concentration, 48th hour; for JC-1-positive cells % (lower quadrant), mitochondrial depolarization: JC-1, IC50 concentration, n = 3, mean ± SD, control 12.3 ± 2.0. The method in brief: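 U-87 MG cells were treated for 48 h with 150 μM test compound or 45 μM comparator, with 0.1% DMSO as control. Cells were pelleted at 1200 rpm for 5 min and incubated in JC-1 working solution for 15 min at 37°C. They were washed, resuspended in kit assay solution and read by flow cytometry. Upper-quadrant (viable) and lower-quadrant (JC-1-positive, depolarised) percentages were recorded; n = 3, mean ± SD.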

In data set [4] the test system is U-87 MG human glioblastoma cells. Description: WST-1 antiproliferative assay in U-87 MG cells. Type of data set: cell-based. The following applies: for IC50: read-out: IC50 according to WST-1 results; for % viability value at the highest concentration: WST-1, highest concentration (500 µM). The method in brief: as §1
For data set [5], the system named is U-87 MG cells. Description: Annexin V and Propidium iodide staining apoptosis assay in flow cytometry. Particulars: for Increase of late apoptotic effects compared to U-87 MG control group: IC50 concentration, 48th hour. In kind it is cell-based, human. Summed up: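 U-87 MG cells were cultured in EMEM with 10% FBS, 1% penicillin-streptomycin and 1% L-glutamine at 37°C in 5% CO2. Cells were exposed for 48 h to 150 μM test compound or 45 μM comparator, with 0.1% DMSO as control. They were detached, pelleted and washed twice in cold PBS. Annexin V/PI staining ran 20 min at room temperature in the dark, then binding buffer was added and flow cytometry was read within 30 min. Quadrant %, n = 3, mean ± SD.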

In the case of `O=NN(CCCl)C(=O)NCCCl` [Carmustine, carmustine], the viability at 45.68 µM in data set [1] (Homo sapiens, U-87 MG, 48 h, read-out: Viable cells % (lower left quadrant)) was determined as 96.2 ± 0.9%; in data set [3] (Homo sapiens, U-87 MG, 48 h, read-out: Viable cells % (upper quadrant)) it was 41.4 ± 3.8%; in data set [5] (Homo sapiens, U-87 MG, read-out: Viable cells % (lower left quadrant)) it was 57.6 ± 6.96%. For the same compound, the “Caspase-3 levels compared to the control” value in data set [1] was “did not show any difference”. Besides, the “Caspase-3-positive cells % (lower right quadrant)” value in data set [1] (48 h) is 3.8 ± 1.0%. The IC50 in data set [2] (Homo sapiens, BJ, 24 h) was 144 µM; in data set [2] (Homo sapiens, BJ, 48 h), 81.4 µM; in data set [4] (Homo sapiens, U-87 MG, 24 h), 40.6 µM; in data set [4] (Homo sapiens, U-87 MG, 48 h), 45.7 µM. In addition, the “Increase of mitochondrial depolarization levels compared to the control” value in data set [3] is given as ~4.7 times. For the same compound, in data set [3] (48 h), the “JC-1-positive cells % (lower quadrant), mitochondrial depolarization” value amounted to 58.6 ± 3.80%. Also, the “Increase of late apoptotic effects compared to U-87 MG control group” value in data set [5] is listed as “approximately 3 times”.

`O=P1(N(CCCl)CCCl)NCCCO1` (stereo not shown) [Cyclophosphamide, cyclophosphamide]: the IC50 in data set [2] (Homo sapiens, BJ, 24 h) came to 650 µM; in data set [2] (Homo sapiens, BJ, 48 h) it was 3970 µM; in data set [4] (Homo sapiens, U-87 MG, 24 h), 581 µM; in data set [4] (Homo sapiens, U-87 MG, 48 h), 580 µM. The “Cytotoxic effect on BJ cells” value in data set [2] (WST-1, especially at the 48th hour) is “did not have a cytotoxic effect”.

As to `NC(=O)[C@H](CCCN=C(N)CCl)NC(=O)c1ccccc1` [Cl-amidine, chlorine-amidine], in data set [1], the “Caspase-3 levels compared to the control” value is given as “did not show any difference”. Also, in data set [1] (48 h), the “Caspase-3-positive cells % (lower right quadrant)” value is 2.8 ± 0.9%. Moreover, the half-inhibitory concentration (IC50) in data set [2] (BJ cells, 24 h incubation) is 604 µM; in data set [2] (BJ cells, 48 h incubation) it was 549 µM; in data set [4] (U-87 MG cells, 24 h incubation), 256 µM; in data set [4] (U-87 MG cells, 48 h incubation), 150 µM. Also, in data set [3], the “Increase of mitochondrial depolarization levels compared to the control” value was “approximately 4.5 times”. The “JC-1-positive cells % (lower quadrant), mitochondrial depolarization” value in data set [3] (48 h) was 54.7% and 54.7 ± 11.60%. The “% viability value at the highest concentration” value was found to be 41.16% in data set [4] (U-87 MG, 24 hours) and 35.64% in data set [4] (U-87 MG, 48 hours). The “Increase of late apoptotic effects compared to U-87 MG control group” value in data set [5] is given as 2.5 times.

In general, IC50 refers to the concentration at which inhibition is half-maximal.
